Laboratory results published in ChEMBL document CHEMBL4382210, “Identification of novel benzothiopyranone compounds against Mycobacterium tuberculosis through scaffold morphing from benzothiazinones” (Eur J Med Chem, 2018).
Converted amounts (≈) assume the structure as drawn.

Key:
[1] = Inhibition of Mycobacterium tuberculosis DprE1 expressed in Escherichia coli BL21(DE3) by fluorescence based assay
How it was run: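 Buffer: 50 mM Hepes pH 7.5, 100 mM NaCl, 1.5% DMSO, 100 µM Tween-20, 2 µM FAD, 50 µM resazurin. DprE1 (1 µM) with 1 mM FPR at 30 °C across inhibitor concentrations. Resorufin formation followed by fluorescence (ex 530/em 595 nm).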

[2] = Metabolic stability in human liver microsomes assessed as parent compound remaining at 1 uM measured after 30 mins in presence of NADPH by LC-MS/MS analysis; assay type: ADME, Microsome; conditions: read-out: Stability
How it was run: (§1)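 Male CD-1 mouse or pooled human liver microsomes (1 mg/mL protein), compound at 1 µM, 37 °C. Reaction started with 1 mM NADPH and quenched with cold ACN/MeOH containing internal standard. Parent remaining measured by LC-MS/MS; the 30-min value is normalised to time zero.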

[3] = tested on: Mycobacterium tuberculosis; experiment: Antimicrobial activity against Mycobacterium tuberculosis H37Rv after 7 days by MABA; assay type: functional; conditions: 168 h
How it was run: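 Strain H37Rv or clinical isolates grown to late log phase in 7H9-ADC-TG, washed, resuspended in PBS, filtered (8 µm) and frozen. On day 7 Tween 80 and alamar blue added, read 16–24 h later (ex 530/em 590). MIC = lowest concentration giving ≥90% fluorescence reduction versus bacterium-only controls.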

Vero = experiment: Cytotoxicity against African green monkey Vero cells assessed as reduction in cell viability after 48 hrs by MTT assay; assay type: cell-based; conditions: Chlorocebus sabaeus
How it was run: (§2)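 Vero or HepG2 cells in RPMI1640 with 10% FBS at 37 °C, 5% CO2, seeded at 4×10^5 cells/mL. Threefold dilutions at 64–0.26 µg/mL final for 48 h. Cells then washed with HBSS, MTT added for 4 h, absorbance read at 492 nm. IC50 taken relative to untreated control.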

[4] = Metabolic stability in CD-1 mouse liver microsomes assessed as parent compound remaining at 1 uM measured after 30 mins in presence of NADPH by LC-MS/MS analysis; assay type: ADME, Microsome; conditions: read-out: Stability; how it was run: as §1
[5] = Selectivity index, ratio of IC50 for human HepG2 cells to MIC=>90 for Mycobacterium tuberculosis H37Rv; assay type: toxicity; conditions: read-out: Selectivity Index
HepG2 = experiment: Cytotoxicity against human HepG2 cells assessed as reduction in cell viability after 48 hrs by MTT assay; assay type: cell-based; conditions: HepG2, 48 h; how it was run: as §2
[6] = tested on: Mycobacterium tuberculosis; experiment: Antimicrobial activity against Mycobacterium tuberculosis H37Rv infected in BALB/C mouse assessed as bacterial burden in mouse lung at 25 mg/kg, po administered via gavage treated 5 times per week for 3 weeks starting from day 10 post infection (reference value: 7.102 +/- 0.152 log10CFU); assay type: functional
[7] = Intrinsic clearance in CD-1 mouse hepatocytes assessed per million cells at 1 uM incubated up to 120 mins by LC-MS/MS analysis; assay type: ADME, cell-based, Hepatocyte; conditions: read-out: CLH
How it was run: (§3)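 Pooled male CD-1 mouse or pooled human hepatocytes at 1 million cells/mL final, compound at 1 µM. Incubated at 37 °C in a CO2 incubator with shaking (~100 rpm). Samples taken at 0, 15, 30, 60, 90 and 120 min and quenched with cold ACN/MeOH containing internal standard. Parent compound remaining measured by LC-MS/MS.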

[8] = Half life in CD-1 mouse hepatocytes assessed per million cells at 1 uM incubated up to 120 mins by LC-MS/MS analysis; assay type: ADME, cell-based, Hepatocyte; how it was run: as §3
[9] = Half life in human hepatocytes assessed per million cells at 1 uM incubated up to 120 mins by LC-MS/MS analysis; assay type: ADME, cell-based, Hepatocyte; how it was run: as §3
[10] = Intrinsic clearance in human hepatocytes assessed per million cells at 1 uM incubated up to 120 mins by LC-MS/MS analysis; assay type: ADME, cell-based, Hepatocyte; conditions: read-out: CLH; how it was run: as §3

Compound	MIC90 [3] [µg/mL]	IC50 (Vero) [µg/mL]	further results
CC1COC2(CCN(c3cc(=O)c4cc(C(F)(F)F)cc([N+](=O)[O-])c4s3)CC2)O1 (configuration not stated)	0.03 (≈ 0.0697 µM)	> 64	IC50 [1]: 630 nM; remaining at 0.5 h, 1 µM [2]: 82.8%; remaining at 0.5 h, 1 µM [4]: 47.4%
O=c1cc(NCc2cccc(F)c2)sc2c([N+](=O)[O-])cc(C(F)(F)F)cc12	0.118 (≈ 0.296 µM)	> 64	
O=c1nc(NC2CCCCC2)oc2c([N+](=O)[O-])cc(C(F)(F)F)cc12	0.118 (≈ 0.33 µM)	5.39 (≈ 15.1 µM)	
O=c1nc(NCc2cccc(F)c2)oc2c([N+](=O)[O-])cc(C(F)(F)F)cc12	> 32	> 64	
COc1ccc(CNc2cc(=O)c3cc(C(F)(F)F)cc([N+](=O)[O-])c3s2)cc1OC	0.902 (≈ 2.05 µM)	> 64	
CC1COC2(CCN(c3cc(=O)c4cc(C(F)(F)F)cc([N+](=O)[O-])c4o3)CC2)O1 (configuration not stated)	< 0.016	18.9 (≈ 45.5 µM)	
O=c1cc(NCc2ccc(F)cc2)sc2c([N+](=O)[O-])cc(C(F)(F)F)cc12	0.206 (≈ 0.517 µM)	> 64	
O=c1nc(NCc2ccc3c(c2)OCCO3)oc2c([N+](=O)[O-])cc(C(F)(F)F)cc12	0.03 (≈ 0.0709 µM)	25.3 (≈ 59.7 µM)	
O=c1cc(N2CCN(Cc3ccccc3)CC2)sc2c([N+](=O)[O-])cc(C(F)(F)F)cc12	0.03 (≈ 0.0667 µM)	> 64	IC50 [1]: 1330 nM; remaining at 0.5 h, 1 µM [2]: 87.6%; selectivity ratio [5]: > 2130; remaining at 0.5 h, 1 µM [4]: 60.5%; IC50 (HepG2): > 64 µg/mL
O=c1nc(Nc2ccccc2)oc2c([N+](=O)[O-])cc(C(F)(F)F)cc12	30.6 (≈ 87.3 µM)	37.9 (≈ 108 µM)	
O=c1cc(N2CCN(c3nccs3)CC2)sc2c([N+](=O)[O-])cc(C(F)(F)F)cc12	0.054 (≈ 0.122 µM)	> 64	
O=c1cc(N2CCN(CC3CCCCC3)CC2)oc2c([N+](=O)[O-])cc(C(F)(F)F)cc12	0.116 (≈ 0.264 µM)	10.6 (≈ 24.1 µM)	
CC1CN(c2cc(=O)c3cc(C(F)(F)F)cc([N+](=O)[O-])c3s2)CCN1Cc1ccccc1 (configuration not stated)	< 0.016	> 64	remaining at 0.5 h, 1 µM [2]: 76.7%; remaining at 0.5 h, 1 µM [4]: 54.5%
CC1COC2(CCN(c3nc(=O)c4cc(C(F)(F)F)cc([N+](=O)[O-])c4o3)CC2)O1 (configuration not stated)	< 0.016	9.21 (≈ 22.2 µM)	
O=c1cc(NC2CCCCC2)sc2c([N+](=O)[O-])cc(C(F)(F)F)cc12	1.53 (≈ 4.1 µM)	> 64	
CN(Cc1ccc2c(c1)OCCO2)c1cc(=O)c2cc(C(F)(F)F)cc([N+](=O)[O-])c2s1	< 0.016	> 64	remaining at 0.5 h, 1 µM [2]: 44.9%; remaining at 0.5 h, 1 µM [4]: 6.46%
O=c1cc(Nc2ccccc2)sc2c([N+](=O)[O-])cc(C(F)(F)F)cc12	> 32	> 64	
CC1CN(c2nc(=O)c3cc(C(F)(F)F)cc([N+](=O)[O-])c3o2)CCN1CC1CCCCC1 (configuration not stated)	< 0.016	10.9 (≈ 23.9 µM)	
O=c1nc(NCC2CCCCC2)oc2c([N+](=O)[O-])cc(C(F)(F)F)cc12	0.05 (≈ 0.135 µM)	29.7 (≈ 80.1 µM)	
CN(Cc1ccc2c(c1)OCCO2)c1cc(=O)c2cc(C(F)(F)F)cc([N+](=O)[O-])c2o1	< 0.016	29.4 (≈ 67.4 µM)	
O=c1cc(NCC2CCCCC2)sc2c([N+](=O)[O-])cc(C(F)(F)F)cc12	0.402 (≈ 1.04 µM)	> 64	
O=c1nc(N2CCN(Cc3ccccc3)CC2)oc2c([N+](=O)[O-])cc(C(F)(F)F)cc12	3.93 (≈ 9.05 µM)	33.5 (≈ 77.1 µM)	

Compound	MIC90 [3] [µg/mL]	IC50 (Vero) [µg/mL]	further results
O=c1nc(N2CCN(c3nccs3)CC2)oc2c([N+](=O)[O-])cc(C(F)(F)F)cc12	4 (≈ 9.36 µM)		
COc1ccc(CN(C)c2cc(=O)c3cc(C(F)(F)F)cc([N+](=O)[O-])c3s2)cc1OC	< 0.016	> 64	
COc1ccc(CNc2nc(=O)c3cc(C(F)(F)F)cc([N+](=O)[O-])c3o2)cc1OC	0.226 (≈ 0.531 µM)	29.2 (≈ 68.7 µM)	
CN(Cc1ccccc1)c1nc(=O)c2cc(C(F)(F)F)cc([N+](=O)[O-])c2o1	0.031 (≈ 0.0817 µM)	3.84 (≈ 10.1 µM)	
O=c1cc(NCc2ccccc2)sc2c([N+](=O)[O-])cc(C(F)(F)F)cc12	> 32	> 64	
COc1ccc(CN(C)c2nc(=O)c3cc(C(F)(F)F)cc([N+](=O)[O-])c3o2)cc1OC	0.057 (≈ 0.13 µM)	9.46 (≈ 21.5 µM)	
O=c1nc(N2CCN(CC3CCCCC3)CC2)oc2c([N+](=O)[O-])cc(C(F)(F)F)cc12	0.159 (≈ 0.361 µM)	52.1 (≈ 118 µM)	
CC1CN(c2cc(=O)c3cc(C(F)(F)F)cc([N+](=O)[O-])c3s2)CCN1CC1CCCCC1 (configuration not stated)	< 0.016	> 64	remaining at 0.5 h, 1 µM [2]: 62.7%; remaining at 0.5 h, 1 µM [4]: 59.9%
O=C1CN(c2cc(=O)c3cc(C(F)(F)F)cc([N+](=O)[O-])c3s2)CCN1CC1CCCCC1	< 0.016	> 64	remaining at 0.5 h, 1 µM [2]: 86.6%; remaining at 0.5 h, 1 µM [4]: 7.38%
O=C1CN(c2nc(=O)c3cc(C(F)(F)F)cc([N+](=O)[O-])c3o2)CCN1CC1CCCCC1	6.28 (≈ 13.8 µM)	25.4 (≈ 55.9 µM)	
O=c1nc(NCc2ccc(F)cc2)oc2c([N+](=O)[O-])cc(C(F)(F)F)cc12	7.22 (≈ 18.8 µM)	> 64	
O=c1nc(NCc2ccccc2)oc2c([N+](=O)[O-])cc(C(F)(F)F)cc12	30.5 (≈ 83.6 µM)	25.4 (≈ 69.4 µM)	
O=C1CN(c2cc(=O)c3cc(C(F)(F)F)cc([N+](=O)[O-])c3o2)CCN1CC1CCCCC1	0.091 (≈ 0.201 µM)	9.73 (≈ 21.5 µM)	
CN(Cc1ccccc1)c1cc(=O)c2cc(C(F)(F)F)cc([N+](=O)[O-])c2s1	< 0.016	> 64	remaining at 0.5 h, 1 µM [2]: 11.6%; remaining at 0.5 h, 1 µM [4]: 13%
CN(Cc1ccc2c(c1)OCCO2)c1nc(=O)c2cc(C(F)(F)F)cc([N+](=O)[O-])c2o1	< 0.016	9.27 (≈ 21.2 µM)	
CC1CN(c2nc(=O)c3cc(C(F)(F)F)cc([N+](=O)[O-])c3o2)CCN1Cc1ccccc1 (configuration not stated)	< 0.016	15.6 (≈ 34.8 µM)	
O=c1cc(NCc2ccc3c(c2)OCCO3)sc2c([N+](=O)[O-])cc(C(F)(F)F)cc12	0.03 (≈ 0.0684 µM)	> 64	
C[C@H]1COC2(CCN(c3nc(=O)c4cc(C(F)(F)F)cc([N+](=O)[O-])c4s3)CC2)O1 [BTZ-043]	< 0.016	> 64	IC50 [1]: 1030 nM
NNC(=O)c1ccncc1 [ISONIAZID]	0.035 (≈ 0.255 µM)		Activity [6]: 1.929 log10CFU
O=c1nc(N2CCN(CC3CCCCC3)CC2)sc2c([N+](=O)[O-])cc(C(F)(F)F)cc12 [MACOZINONE]	< 0.016	> 64	IC50 [1]: 200 nM; hepatocyte CLint at 1 µM [7]: 4.2 µL/min/1e6 cells; remaining at 0.5 h, 1 µM [2]: 58.7%; half-life at 1 µM [8]: 2.75 h; selectivity ratio [5]: > 1190; half-life at 1 µM [9]: 0.797 h; remaining at 0.5 h, 1 µM [4]: 63.9%; hepatocyte CLint at 1 µM [10]: 14.5 µL/min/1e6 cells; IC50 (HepG2): 19 µg/mL (≈ 41.6 µM)
CO[C@H]1/C=C/O[C@@]2(C)Oc3c(C)c(O)c4c(O)c(c(/C=N/N5CCN(C)CC5)c(O)c4c3C2=O)NC(=O)/C(C)=C\C=C\[C@H](C)[C@H](O)[C@@H](C)[C@@H](O)[C@@H](C)[C@H](OC(C)=O)[C@@H]1C [RIFAMPIN]	0.096 (≈ 0.117 µM)		
